Source: publication PMC8359308 (Clinical Pharmacology in Drug Development, 2020)
Like-named read-outs stand apart in the source and are kept apart here.

What was measured:
[1] = assay type: in vivo, human; details: for AUC(0-inf) / AUC(0-t) / Tmax: po, total glasdegib; for AUC(0-inf): AUCinf; for AUC(0-inf) / AUC(0-t) / Tmax / CL/F, total glasdegib / Cmax, total glasdegib: single oral 100 mg, fasted; for AUC(0-t): AUClast; for Tmax: median (range)
How it was run: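 Single oral 100 mg tablet dose of test compound after ≥10 h fast, with about 240 mL water and no food for 4 h. Plasma drawn predose and 1–120 h post-dose, total drug measured by validated LC-MS/MS. AUCinf (AUClast + Clast/kel, linear/log trapezoidal) and observed Cmax came from noncompartmental analysis. Log-transformed values were compared by one-way ANOVA (unequal variance), giving adjusted GMR versus normal-function controls with 90% CI.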

[2] = Phase I single-dose pharmacokinetics of unbound plasma glasdegib; assay type: in vivo, human; details: single oral 100 mg, fasted
How it was run: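 Single oral 100 mg tablet with about 240 mL water after a fast of at least 10 h, with no food for 4 h post-dose. Unbound samples were taken predose and at 1, 2 and 4 h. K2EDTA plasma was dialysed against PBS to equilibrium (6 h). Sertraline (300 ng/mL) served as positive control and glasdegib (100 ng/mL) as dialysis QC. Samples were read by LC-MS/MS (LLQ 1 ng/mL). Unbound parameters = fu × total noncompartmental values.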

[3] = Unbound fraction in plasma by equilibrium dialysis; assay type: in vitro ADME, human; details: for f u (fraction of unbound drug in plasma): geometric mean (%CV); for f u in plasma: statistic not given
[4] = Safety assessment after single oral 100 mg dose; assay type: in vivo, human; details: all 24 participants
How it was run: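 Participants were confined from day -1 through day 6, with telephone follow-up 28–35 days post-dose. AEs, laboratory values, physical examination, vital signs, ECGs and concomitant medications were monitored throughout. AEs were treatment-emergent if onset or worsening came after dosing and before follow-up, and were coded with MedDRA 22.0. Baseline was the last predose measurement. Analysis was descriptive.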

[5] = cited from earlier work
[6] = ketoconazole coadministered versus glasdegib alone; cited from earlier work
[7] = rifampin coadministered versus glasdegib alone; cited from earlier work
[8] = food with high calories and high fat content or concurrent rabeprazole; cited from earlier work
[9] = tested on: cytochrome P450 (CYP) 3A4/5; details: human hepatocytes, reaction phenotyping; cited from earlier work
[10] = mostly normal hepatic function or mild hepatic impairment; cited from earlier work
[11] = human, plasma, 100 mg, moderate hepatic impairment (n = 8), arithmetic mean ± SD
[12] = human, plasma, 100 mg, moderate hepatic impairment (n = 8), geometric mean (%CV)
[13] = human, plasma, 100 mg, normal hepatic function (n = 8), arithmetic mean ± SD
[14] = human, plasma, 100 mg, normal hepatic function (n = 8), geometric mean (%CV)
[15] = human, plasma, 100 mg, severe hepatic impairment (n = 8), arithmetic mean ± SD
[16] = human, plasma, 100 mg, severe hepatic impairment (n = 8), geometric mean (%CV)
[17] = severe hepatic impairment cohort
[18] = moderate hepatic impairment (n = 8), arithmetic mean ± SD
[19] = moderate hepatic impairment (n = 8), geometric mean (%CV)
[20] = normal hepatic function (n = 8), arithmetic mean ± SD
[21] = normal hepatic function (n = 8), geometric mean (%CV)
[22] = severe hepatic impairment (n = 8), arithmetic mean ± SD
[23] = severe hepatic impairment (n = 8), geometric mean (%CV)

CN1CC[C@@H](NC(=O)Nc2ccc(C#N)cc2)C[C@@H]1c1nc2ccccc2[nH]1 [glasdegib]
half-life ([1]; human, plasma, oral, 100 mg, mean terminal half-life, range across all hepatic function groups): 18.4 to 20.7 h | AUC(0-inf) [1, 11]: 12300 ± 3500 ng·h/mL | AUC(0-inf) [1, 12]: 11900 ng·h/mL | AUC(0-inf) [1, 13]: 11900 ± 6100 ng·h/mL | AUC(0-inf) [1, 14]: 10700 ng·h/mL | AUC(0-inf) [1, 15]: 8660 ± 3130 ng·h/mL | AUC(0-inf) [1, 16]: 8110 ng·h/mL | AUC(0-t) [1, 11]: 12200 ± 3460 ng·h/mL | AUC(0-t) [1, 12]: 11800 ng·h/mL | AUC(0-t) [1, 13]: 11800 ± 6080 ng·h/mL | AUC(0-t) [1, 14]: 10600 ng·h/mL | AUC(0-t) [1, 15]: 8480 ± 3100 ng·h/mL | AUC(0-t) [1, 16]: 7940 ng·h/mL | Tmax ([1]; human, plasma, 100 mg, moderate hepatic impairment (n = 8)): 2.5 h | Tmax ([1]; human, plasma, 100 mg, normal hepatic function (n = 8)): 1.5 h | Tmax ([1]; human, plasma, 100 mg, severe hepatic impairment (n = 8)): 1 h | reduction in AUCinf versus normal hepatic function, total glasdegib [1, 17]: 24% | reduction in Cmax versus normal hepatic function, total glasdegib [1, 17]: 42% | CL/F, total glasdegib [1, 18]: 8.8 ± 2.8 L/h | Cmax, total glasdegib [1, 18]: 899.8 ± 215.7 ng/mL | CL/F, total glasdegib [1, 19]: 8.4 (31) L/h | Cmax, total glasdegib [1, 19]: 875.9 (26) ng/mL | CL/F, total glasdegib [1, 20]: 10.2 ± 4.3 L/h | Cmax, total glasdegib [1, 20]: 989.9 ± 373.1 ng/mL | CL/F, total glasdegib [1, 21]: 9.3 (49) L/h | Cmax, total glasdegib [1, 21]: 924.4 (43) ng/mL | CL/F, total glasdegib [1, 22]: 13.3 ± 5.8 L/h | Cmax, total glasdegib [1, 22]: 612.0 ± 342.8 ng/mL | CL/F, total glasdegib [1, 23]: 12.3 (42) L/h | Cmax, total glasdegib [1, 23]: 536.3 (59) ng/mL | CLu/F, unbound glasdegib [2, 18]: 104.6 ± 34.6 L/h | CLu/F, unbound glasdegib [2, 19]: 100.2 (31) L/h | CLu/F, unbound glasdegib [2, 20]: 124.7 ± 43.5 L/h | CLu/F, unbound glasdegib [2, 21]: 118.4 (35) L/h | CLu/F, unbound glasdegib [2, 22]: 111.9 ± 58.1 L/h | CLu/F, unbound glasdegib [2, 23]: 101.6 (47) L/h | f u (fraction of unbound drug in plasma) ([3]; moderate hepatic impairment (n = 8)): 0.08 (7) | f u in plasma ([3]; moderate hepatic impairment group): 0.08 | f u (fraction of unbound drug in plasma) ([3]; normal hepatic function (n = 8)): 0.08 (16) | f u in plasma ([3]; normal hepatic function cohort): 0.08 | f u (fraction of unbound drug in plasma) ([3]; severe hepatic impairment (n = 8)): 0.12 (15) | f u in plasma ([3]; severe hepatic impairment group): 0.12 | higher f u compared with the normal function cohort ([3]; severe impairment cohort): 50% | clinically significant changes in laboratory values, vital signs, or ECGs [4]: no clinically significant changes in vital signs or ECGs | deaths, serious AEs, severe treatment-emergent AEs, discontinuations [4]: no deaths, serious AEs, severe treatment‐emergent AEs, discontinuations from the study | dose proportionality of pharmacokinetics [5]: linear dose‐proportional pharmacokinetics | mean half-life ([5]; clinical dose of 100 mg once daily): 17.4 h | unbound in plasma ([5]; plasma protein binding, moderately to highly bound): < 10% | increase in glasdegib AUCinf [6]: 2.4 fold | increase in glasdegib Cmax [6]: 1.4 fold | decrease in glasdegib AUCinf [7]: approximately 70% | decrease in glasdegib Cmax [7]: 35% | effect on glasdegib exposure [8]: minimal effect | enzyme in glasdegib biotransformation [9]: major enzyme | baseline hepatic function as covariate for variation in glasdegib PK [10]: not a statistically significant covariate
